The record followed here is ChEMBL document CHEMBL5614466, “Discovery of a Series of Macrocycles as Potent Inhibitors of Leishmania Infantum” (J Med Chem, 2024).

The subject of one series is Trypanosoma brucei. Description: Antitrypanosomal activity against axenic culture of Trypanosoma brucei Squib 427 infected in human MRC-5 SV2 cells assessed as reduction in parasite growth incubated for 72 hrs by resazurin reagent based fluorescence analysis. Format: functional, organism-based. In outline:
(§1)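 Trypomastigotes were grown axenically in culture medium. Growth reduction was determined by the previously reported method, with and without added inhibitor.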

Series [1] concerns Trypanosoma brucei rhodesiense. Briefly: Antitrypanosomal activity against axenic culture of Trypanosoma brucei rhodesiense infected in human MRC-5 SV2 cells assessed as reduction in parasite growth incubated for 72 hrs by resazurin reagent based fluorescence analysis. Format: functional, organism-based. In outline: as §1
Series [2] is described as follows: Cytotoxicity against mouse Peritoneal macrophage. Format: toxicity, cell-based. Particulars: peritoneal macrophages.
Series [3] is described as follows: Cytotoxicity against human MRC5 cells. It counts as toxicity, cell-based.

The structures appear in SMILES notation. Calls of active or inactive are those of the source. The calls are words filed in the database; no cut-off is given here. Some results are limits rather than exact numbers.

In the case of `COc1ccc(C[C@H](NC(=O)OC(C)(C)C)C(=O)N[C@@H](Cc2ccccc2)C(=O)NCC(=O)c2cccc(NC(=O)c3ccccn3)c2)cc1`, the result in the series with Trypanosoma brucei was inactive. Besides, the result in series [1] was Active.

In the case of `CC(C)(C)OC(=O)N[C@H]1Cc2ccc(cc2)Oc2ccc(cc2NC(=O)c2ccccn2)CCNC(=O)[C@H](Cc2ccccc2)NC1=O`, the result in the series with Trypanosoma brucei was inactive. Moreover, the result in series [1] was Active. Moreover, the CC50 – broadly, the concentration at which the toxic effect on the cells reaches its halfway point – in series [2] was more than 64 µM.

For the molecule `CC(C)(C)OC(=O)N[C@H]1Cc2ccc(cc2)Oc2ccc(cc2NC(=O)c2ccccn2)C(=O)CNC(=O)[C@H](Cc2ccccc2)NC1=O`, in series [3], the CC50 is more than 64 µM.

Regarding `CC(C)C[C@@H]1NC(=O)[C@@H](NC(=O)OC(C)(C)C)Cc2ccc(cc2)Oc2ccc(cc2NC(=O)c2ccccn2)C(=O)CNC1=O`, the result in the series with Trypanosoma brucei was inactive. The result in series [1] was Active.

Regarding `CC(=O)N[C@H]1Cc2ccc(cc2)Oc2ccc(cc2NC(=O)c2ccccn2)C(=O)CNC(=O)[C@H](Cc2ccccc2)NC1=O`, the outcome with Trypanosoma brucei was inactive. In series [1], the result was Active.

With `CC(C)(C)OC(=O)N[C@H]1Cc2ccc(cc2)Oc2ccc(cc2NC(=O)c2ccccn2)C(=O)CNC(=O)[C@@H](Cc2ccccc2)NC1=O`, in the series on Trypanosoma brucei, the result was inactive. The result in series [1] was Active.

On to `CC(=O)Nc1cc2ccc1Oc1ccc(cc1)C[C@H](NC(=O)OC(C)(C)C)C(=O)N[C@@H](Cc1ccccc1)C(=O)NCC2=O`, for which the CC50 in series [3] was more than 64 µM.

Take `CC(C)(C)C(=O)N[C@H]1Cc2ccc(cc2)Oc2ccc(cc2NC(=O)c2ccccn2)C(=O)CNC(=O)[C@H](Cc2ccccc2)NC1=O`: the result in the series with Trypanosoma brucei was inactive. For the same molecule, the result in series [1] was Active.

On to `CC(C)(C)OC(=O)N[C@H]1Cc2ccc(cc2)Oc2ccc(cc2)C(=O)CNC(=O)[C@H](Cc2ccccc2)NC1=O`, for which the CC50 in series [2] and in series [3] was more than 64 µM throughout.

For the molecule `CC(C)(C)OC(=O)N[C@H]1Cc2ccc(cc2)Oc2ccc(cc2NC(=O)c2ccccn2)C(=O)CNC(=O)[C@H](c2ccccc2)NC1=O`, the outcome in the series with Trypanosoma brucei was inactive. In series [1], the result was Active.

On to `C[C@@H]1NC(=O)[C@@H](NC(=O)OC(C)(C)C)Cc2ccc(cc2)Oc2ccc(cc2NC(=O)c2ccccn2)C(=O)CNC1=O`, for which the outcome in the series on Trypanosoma brucei was inactive. Also, the result in series [1] was Active.

Regarding `CC(C)(C)OC(=O)N[C@H]1CCc2ccc(cc2)Oc2ccc(cc2NC(=O)c2ccccn2)C(=O)CNC(=O)[C@H](Cc2ccccc2)NC1=O`, in the series with Trypanosoma brucei, the result was inactive. In addition, the result in series [1] was Active.
